Reference: ChEMBL document CHEMBL2062515, “Synthesis and evaluation of novel radioligands for positron emission tomography imaging of metabotropic glutamate receptor subtype 1 (mGluR1) in rodent brain” (J Med Chem, 2012)

How the values were obtained:
Thalamus [1] = assay: Drug uptake in Sprague-Dawley rat thalamus at 16 MBq administered as bolus infusion after 45 mins by PET analysis; format: ADME, organism-based; conditions: in vivo, iv, 0.75 h
Heart [2] = assay: Biodistribution in mouse heart at 4.8 MBq/140 uL, iv after 30 mins by gamma counting; format: ADME, organism-based; conditions: in vivo, 0.5 h
Method in brief: (§1)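 Mice received the radioligand in saline by tail vein (4.8 MBq/140 μL, 40 pmol). Four mice per time point were killed by cervical dislocation at 1, 5, 15, 30 and 60 min. Tissues were removed quickly and counted in an autogamma counter. Data are decay-corrected % injected dose per gram of wet tissue, mean ± SE, n = 4.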

Muscle tissue [3] = assay: Biodistribution in mouse muscle at 4.8 MBq/140 uL, iv after 5 mins by gamma counting; format: ADME, organism-based; conditions: in vivo
Method in brief: (§2)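 [¹¹C]radioligand in saline (4.8 MBq/140 μL, 40 pmol) injected via tail vein; four mice per time point killed by cervical dislocation at 1, 5, 15, 30, 60 min. Tissues (small intestine including contents) removed, counted in autogamma counter, decay-corrected, expressed as % injected dose per gram wet tissue; mean SE, n = 4.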

Muscle tissue [4] = assay: Biodistribution in mouse muscle at 4.8 MBq/140 uL, iv after 15 mins by gamma counting; format: ADME, organism-based; conditions: in vivo, 0.25 h; method in brief: as §1
Liver [5] = assay: Biodistribution in mouse liver at 4.8 MBq/140 uL, iv after 15 mins by gamma counting; format: ADME, organism-based; conditions: in vivo, 0.25 h; method in brief: as §1
Mus musculus = assay: Biodistribution in mouse small intestine at 4.8 MBq/140 uL, iv after 30 mins by gamma counting; format: ADME, organism-based; conditions: in vivo, 0.5 h; method in brief: as §2
Muscle tissue [6] = assay: Biodistribution in mouse muscle at 4.8 MBq/140 uL, iv after 30 mins by gamma counting; format: ADME, organism-based; conditions: in vivo, 0.5 h; method in brief: as §1
Heart [7] = assay: Biodistribution in mouse heart at 4.8 MBq/140 uL, iv after 15 mins by gamma counting; format: ADME, organism-based; conditions: in vivo, 0.25 h; method in brief: as §1
[8] = Ratio of drug uptake in cerebellum to pons of Sprague-Dawley rat at 16 MBq administered as bolus infusion; conditions: in vivo, iv
Liver [9] = assay: Biodistribution in mouse liver at 4.8 MBq/140 uL, iv after 5 mins by gamma counting; format: ADME, organism-based; conditions: in vivo; method in brief: as §1
[10] = Metabolic stability in Sprague-Dawley rat brain assessed as compound remaining after 90 mins; format: ADME, tissue-based; conditions: read-out: Stability
Lung [11] = assay: Biodistribution in mouse lung at 4.8 MBq/140 uL, iv after 5 mins by gamma counting; format: ADME, organism-based; conditions: in vivo; method in brief: as §1
Heart [12] = assay: Biodistribution in mouse heart at 4.8 MBq/140 uL, iv after 60 mins by gamma counting; format: ADME, organism-based; conditions: in vivo, 1 h; method in brief: as §1
Cerebellum = assay: Drug uptake in Sprague-Dawley rat cerebellum at 16 MBq administered as bolus infusion after 90 mins by PET analysis; format: ADME, organism-based; conditions: in vivo, iv, 1.5 h
Brain [13] = assay: Biodistribution in mouse brain at 4.8 MBq/140 uL, iv after 5 mins by gamma counting; format: ADME, organism-based; conditions: in vivo; method in brief: as §1
Thalamus [14] = assay: Drug uptake in Sprague-Dawley rat thalamus at 17 MBq administered as bolus infusion by PET analysis in presence of N-[4-[6-(isopropylamino)pyrimidin-4-yl]-1,3-thiazol-2-yl]-4-methoxy-N-methylbenzamide; format: ADME, organism-based; conditions: in vivo, iv
Spleen [15] = assay: Biodistribution in mouse spleen at 4.8 MBq/140 uL, iv after 1 min by gamma counting; format: ADME, organism-based; conditions: in vivo; method in brief: as §2
Brain [16] = assay: Biodistribution in mouse brain at 4.8 MBq/140 uL, iv after 15 mins by gamma counting; format: ADME, organism-based; conditions: in vivo, 0.25 h; method in brief: as §1
Heart [17] = assay: Biodistribution in mouse heart at 4.8 MBq/140 uL, iv after 1 min by gamma counting; format: ADME, organism-based; conditions: in vivo; method in brief: as §1
Spleen [18] = assay: Biodistribution in mouse spleen at 4.8 MBq/140 uL, iv after 5 mins by gamma counting; format: ADME, organism-based; conditions: in vivo; method in brief: as §2
[19] = Ratio of drug uptake in thalamus to pons of Sprague-Dawley rat at 16 MBq administered as bolus infusion; conditions: in vivo, iv
Lung [20] = assay: Biodistribution in mouse lung at 4.8 MBq/140 uL, iv after 30 mins by gamma counting; format: ADME, organism-based; conditions: in vivo, 0.5 h; method in brief: as §1
Brain [21] = assay: Biodistribution in mouse brain at 4.8 MBq/140 uL, iv after 1 min by gamma counting; format: ADME, organism-based; conditions: in vivo; method in brief: as §1
Blood = assay: Biodistribution in mouse blood at 4.8 MBq/140 uL, iv after 60 mins by gamma counting; format: ADME, organism-based; conditions: in vivo, 1 h; method in brief: as §1
Spleen [22] = assay: Biodistribution in mouse spleen at 4.8 MBq/140 uL, iv after 30 mins by gamma counting; format: ADME, organism-based; conditions: in vivo, 0.5 h; method in brief: as §2
Heart [23] = assay: Biodistribution in mouse heart at 4.8 MBq/140 uL, iv after 5 mins by gamma counting; format: ADME, organism-based; conditions: in vivo; method in brief: as §1

With `CC(C)Nc1cc(-c2csc(N(C)C(=O)c3ccc(O[11CH3])cc3)n2)ncn1` the Drug uptake (Thalamus [1]) was “Active”, the Drug uptake (Heart [2]) was 0.91 % ID/g and the Drug uptake (Muscle tissue [3]) was 1.22 % ID/g. The Drug uptake (Muscle tissue [4]) was 0.95 % ID/g, the Drug uptake (Liver [5]) was 5.57 % ID/g and the Drug uptake (Mus musculus) was 4.07 % ID/g. For the same compound, the Drug uptake (Muscle tissue [6]) was 0.64 % ID/g, the Drug uptake (Heart [7]) was 1.19 % ID/g and the Ratio [8] was 6.98. For the same compound, the Drug uptake (Liver [9]) was 8.34 % ID/g, the remaining at 1.5 h [10] was greater than 80% and the Drug uptake (Lung [11]) was 2.9 % ID/g. For the same compound, the Drug uptake (Heart [12]) was 0.81 % ID/g, the Drug uptake (Cerebellum) was 90% and the Drug uptake (Brain [13]) was 3.21 % ID/g. The Drug uptake (Thalamus [14]) was “Not Active”, the Drug uptake (Spleen [15]) was 1.97 % ID/g and the Drug uptake (Brain [16]) was 3.14 % ID/g. It also gave a Drug uptake (Heart [17]) of 4.63 % ID/g, a Drug uptake (Spleen [18]) of 1.96 % ID/g and a Ratio [19] of 5.05. The Drug uptake (Lung [20]) was 1.92 % ID/g, the Drug uptake (Brain [21]) was 3.1 % ID/g and the Drug uptake (Blood) was 0.64 % ID/g. The Drug uptake (Spleen [22]) was 2.14 % ID/g and the Drug uptake (Heart [23]) was 2.09 % ID/g.
